Measurements reported in ChEMBL document CHEMBL3994600, “Anthenosides L-U, Steroidal Glycosides with Unusual Structural Features from the Starfish Anthenea aspera” (J Nat Prod, 2016).

What was measured:
Erythrocyte = test: Hemolytic activity against CD-1 mouse erythrocytes after 1 hr by spectroscopic method; format: ADME, cell-based
Procedure, shortened: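 CD-1 mouse blood erythrocytes washed three times in PBS pH 7.4 (450g, 5 min), resuspended to OD700 1.5, kept on ice. Suspension mixed 9:1 with test solution at various concentrations, 37 °C for 1 h. Cells pelleted; supernatant hemoglobin read at 570 nm. Expressed as % hemolysis versus control; EC50 reported.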

RAW264.7 [1] = test: Cytotoxicity against mouse RAW264.7 cells assessed as reduction in cell viability by MTT assay; format: cell-based
Procedure, shortened: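 Macrophages (ATCC) grown in DMEM with 10% FBS at 37 °C, humidified 5% CO2. Viability by standard MTT method; at least triplicate, mean ± SD.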

Ehrlich = test: Cytotoxicity against mouse Ehrlich carcinoma cells assessed as reduction in cell viability by MTT assay; format: cell-based
Procedure, shortened: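 Ehrlich ascites carcinoma (tetraploid strain) grown in the peritoneal cavity of 18–20 g CD-1 mice. Cells harvested 7−10 days after inoculation, washed twice in PBS pH 7.4 (450g, 5 min), resuspended in serum-free RPMI-1640 at about (1−2) × 10^6 cells/mL. Standard MTT viability read-out; at least triplicate, mean ± SD.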

Splenocyte = test: Cytotoxicity against Balb/c mouse splenocytes assessed as reduction in cell viability by MTT assay; format: cell-based
Procedure, shortened: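 BALB/C spleen homogenized in PBS pH 7.4, filtered through nylon voile, washed three times by centrifugation (450g, 5 min), resuspended in PBS at (2−5) × 10^6 cells/mL. Viability measured by standard MTT method; at least triplicate, mean ± SD.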

RAW264.7 [2] = test: Induction of ROS generation in mouse RAW264.7 cells at 10 uM after 24 hrs by 2,7-dichlorodihydrofluorescein diacetate staining based fluorescence assay; format: cell-based; details: raw264.7, 24 h
RAW264.7 [3] = test: Immunomodulatory activity in mouse RAW264.7 cells assessed as inhibition of LPS-induced ROS level at 10 uM after 24 hrs by 2,7-dichlorodihydrofluorescein diacetate staining based fluorescence assay relative to control; format: functional; details: RAW264.7, 24 h
Procedure, shortened: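 Macrophages allowed to adhere 2 h at 37 °C, 5% CO2, then exposed to compounds at 10 μM for 24 h. In each experiment compounds were co-incubated with E. coli 055:B5 LPS (1.0 μg/mL). H2DCF-DA added (final 10 μM), 10 min at 37 °C. Fluorescence read at 485/518 nm; at least triplicate, mean ± SD, Student's t test (p < 0.05).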

Which Activity (Erythrocyte) does the source give for `CO[C@@H]1[C@@H](O)[C@H](O[C@@H]2CC3=C4[C@@H](O)[C@@H](O)[C@H]5C[C@H](O)CC[C@]5(C)[C@H]4CC[C@]3(C)[C@H]2[C@H](C)/C=C/[C@@H](C)C(C)C)O[C@H]1[C@H](O)CO` here?
Its Activity is “Non-Toxic”.

And the Activity (RAW264.7 [1])?
Its Activity is “Non-Toxic”.

And the Activity (Ehrlich)?
Its Activity is “Non-Toxic”.

And the Activity (Splenocyte)?
Its Activity is “Non-Toxic”.

And the Activity (RAW264.7 [2])?
Its Activity is “Non-Toxic”.

For `COC[C@@H](O)[C@@H]1O[C@@H](O[C@@H]2C3=C4C[C@@H](O[C@@H]5O[C@H](CO)[C@@H](O)[C@H](OC)[C@H]5O)[C@H]([C@H](C)/C=C/CC(C)C)[C@@]4(C)CC[C@@H]3[C@@]3(C)CC[C@@H](O)C[C@@H]3[C@@H]2O)[C@H](O)[C@H]1O`, which Activity (Erythrocyte) is on record?
Its Activity is “Non-Toxic”.

What about the Activity (RAW264.7 [1]) of the same molecule?
Its Activity is “Non-Toxic”.

What about the Activity (Ehrlich) of the same molecule?
The Activity was “Non-Toxic”.

And the Activity (Splenocyte)?
The Activity was “Non-Toxic”.

What about the Activity (RAW264.7 [2]) of the same molecule?
Its Activity is “Non-Toxic”.

For `CO[C@@H]1[C@@H](O)[C@H](O[C@@H]2CC3=C4[C@@H](O)[C@@H](O)[C@H]5C[C@H](O)CC[C@]5(C)[C@H]4CC[C@]3(C)[C@H]2[C@H](C)/C=C/[C@@H](C)C(C)C)O[C@H](CO)[C@H]1O`, which Activity (Erythrocyte) is on record?
Its Activity is “Non-Toxic”.

What about the Activity (RAW264.7 [1]) of the same molecule?
Its Activity is “Non-Toxic”.

What about the inhibition at 10 µM (RAW264.7 [3]) of the same molecule?
The inhibition at 10 µM was 24%.

And the Activity (Ehrlich)?
The Activity was “Non-Toxic”.

And the Activity (Splenocyte)?
Its Activity is “Non-Toxic”.

And the Activity (RAW264.7 [2])?
The Activity was “Non-Toxic”.

Which Activity (Erythrocyte) does the source give for `COC[C@@H](O)[C@@H]1O[C@@H](O[C@@H]2C3=C4C[C@@H](O[C@@H]5O[C@@H]([C@H](O)COC)[C@H](O)[C@H]5O)[C@H]([C@H](C)/C=C/[C@@H](C)C(C)C)[C@@]4(C)CC[C@@H]3[C@@]3(C)CC[C@@H](O)C[C@@H]3[C@@H]2O)[C@H](O)[C@H]1O` here?
Its Activity is “Non-Toxic”.

What about the Activity (RAW264.7 [1]) of the same molecule?
The Activity was “Non-Toxic”.

What about the Activity (Ehrlich) of the same molecule?
Its Activity is “Non-Toxic”.

What about the Activity (Splenocyte) of the same molecule?
The Activity was “Non-Toxic”.

And the Activity (RAW264.7 [2])?
Its Activity is “Non-Toxic”.

Which results are given for `COC[C@@H](O)[C@@H]1O[C@@H](O[C@@H]2CC3=C4[C@@H](O)[C@@H](O)[C@H]5C[C@H](O)CC[C@]5(C)[C@H]4CC[C@]3(C)[C@H]2[C@H](C)/C=C/[C@@H](C)C(C)C)[C@H](O)[C@H]1O`?
Activity (Erythrocyte): Non-Toxic; Activity (RAW264.7 [1]): Non-Toxic; Activity (Ehrlich): Non-Toxic; Activity (Splenocyte): Non-Toxic; Activity (RAW264.7 [2]): Non-Toxic

Which Activity (Erythrocyte) does the source give for `COC[C@@H](O)[C@@H]1O[C@@H](O[C@@H]2C3=C4C[C@@H](O[C@@H]5O[C@H](CO)[C@@H](O)[C@H](OC)[C@H]5O)[C@H]([C@H](C)CCCC(C)C)[C@@]4(C)CC[C@@H]3[C@@]3(C)CC[C@@H](O)C[C@@H]3[C@@H]2O)[C@H](O)[C@H]1O` here?
Its Activity is “Non-Toxic”.

And the Activity (RAW264.7 [1])?
Its Activity is “Non-Toxic”.

And the Activity (Ehrlich)?
Its Activity is “Non-Toxic”.

What about the Activity (Splenocyte) of the same molecule?
The Activity was “Non-Toxic”.

What about the Activity (RAW264.7 [2]) of the same molecule?
The Activity was “Non-Toxic”.

How did the Activity (Erythrocyte) turn out when `C=C(CC[C@@H](C)[C@H]1[C@H](O[C@@H]2O[C@@H]([C@H](O)COC)[C@H](O)[C@H]2O)CC2=C3[C@@H](O[C@@H]4O[C@@H]([C@H](O)CO)[C@H](OC)[C@H]4O)[C@@H](O)[C@H]4C[C@H](O)CC[C@]4(C)[C@H]3CC[C@@]21C)C(C)C` was run?
The Activity was “Non-Toxic”.

What about the Activity (RAW264.7 [1]) of the same molecule?
The Activity was “Non-Toxic”.

What about the Activity (Ehrlich) of the same molecule?
The Activity was “Non-Toxic”.

What about the Activity (Splenocyte) of the same molecule?
The Activity was “Non-Toxic”.

And the Activity (RAW264.7 [2])?
The Activity was “Non-Toxic”.

What does the source list for `CO[C@@H]1[C@@H](O)[C@H](O[C@@H]2CC3=C4[C@@H](O)[C@@H](O)[C@H]5C[C@H](O)CC[C@]5(C)[C@H]4CC[C@]3(C)[C@H]2[C@H](C)/C=C/C(C)C)O[C@H](CO)[C@H]1O`?
Activity (Erythrocyte): Non-Toxic; Activity (RAW264.7 [1]): Non-Toxic; Activity (Ehrlich): Non-Toxic; Activity (Splenocyte): Non-Toxic; Activity (RAW264.7 [2]): Non-Toxic
